pIC50: −log10 of the molar value. ≈ marks a conversion by molar mass, not a printed value. Calls of active or inactive are those of the source. The rule behind the calls is not given here.
Legend:
[1] = Intrinsic clearance in human microsomes; assay type: ADME, Microsome
Canis familiaris [2] = experiment: Sleep promoting activity in beagle dog assessed as increase in REM sleep at 0.01 and 0.05 mg/kg, po dosed for 5 consecutive days; assay type: functional, organism-based; design: dose 0.05 mg/kg; details: Canis lupus familiaris
Procedure, shortened: (§1)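 Beagles implanted with radio-telemetry ECoG/EMG transmitters received 0.01 and 0.05 mg/kg po or vehicle (20% Vitamin E TPGS). Balanced cross-over design over 5 consecutive days. Active wake, NREM I, NREM II (including delta sleep) and REM were scored as mean within-subject change versus vehicle.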

[3] = Volume of distribution at steady state in dog at 10 mg/kg, po or 2 mg/kg, iv; assay type: ADME, organism-based, Canis lupus familiaris; details: in vivo, read-out: Vdss
Procedure, shortened: (§2)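 Dog pharmacokinetics determined after intravenous and oral administration.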

P-gp [4] = experiment: Substrate activity at rat P-gp assessed as efflux ratio in cell based assay; assay type: ADME; details: not told
[5] = Lipophilicity, log D of the compound by HPLC method; assay type: physicochemical; details: read-out: logD
CHO-K1 = experiment: Selectivity index, ratio of IC50 for human OX1R expressed in CHOK1 cells to IC50 for human OX2R expressed in CHOK1 cells by FLIPR assay; assay type: cell-based
Procedure, shortened: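 Ratio of OX1R FLIPR IC50 to OX2R FLIPR IC50. Both come from Ca2+-flux assays on human orexin receptors expressed in CHO-K1 cells, each averaged over n ≥ 2 experiments.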

Mus musculus [6] = experiment: Sleep promoting activity in OX2R knock out mouse with targeted disruption of the Hcrtr2 gene assessed as effect on slow wave sleep at 30 mg/kg, po dosed for 5 consecutive days measured after 1 hr; assay type: functional, organism-based; design: dose 30 mg/kg
Procedure, shortened: (§3)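 Sleep architecture recorded in ambulatory mice (wild-type N = 7; OX2R KO N = 6) implanted with radio-telemetry transmitters for ECoG and EMG. Compound given at 30 mg/kg po; vehicle was 20% Vitamin E TPGS po. Balanced cross-over design over 5 consecutive treatment days. Read-out is mean within-subject change versus vehicle in active wake, SWS and REM.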

Mus musculus [7] = experiment: Sleep promoting activity in OX2R knock out mouse with targeted disruption of the Hcrtr2 gene assessed as effect on active wake at 30 mg/kg, po dosed for 5 consecutive days measured after 1 hr; assay type: functional, organism-based; design: dose 30 mg/kg; procedure, shortened: as §3
[8] = Oral bioavailability in Wistar Han rat at 10 mg/kg; assay type: ADME, organism-based; details: in vivo
Procedure, shortened: (§4)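 Pharmacokinetics in Wistar Han rats (n = 2) after intravenous and oral dosing. Oral dose was 10 mg/kg in PEG400:Tween80/water 40:10:50. IV dose was 2 mg/kg in DMSO/PEG400/water 20:60:20.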

[9] = Unbound fraction in dog plasma at 1 uM; assay type: ADME, cell-free, Canis lupus familiaris
Procedure, shortened: (§5)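 Plasma protein binding measured at a compound concentration of 1 µM. Reported as percent unbound fraction in human, rat, dog and monkey plasma.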

[10] = Half life in dog at 10 mg/kg, po or 2 mg/kg, iv; assay type: ADME, organism-based, Canis lupus familiaris; details: in vivo; procedure, shortened: as §2
[11] = Half life in Wistar Han rat at 10 mg/kg, po or 2 mg/kg, iv; assay type: ADME, organism-based; details: in vivo; procedure, shortened: as §4
[12] = Unbound fraction in human plasma at 1 uM; assay type: ADME, cell-free; procedure, shortened: as §5
[13] = Volume of distribution at steady state in Wistar Han rat at 10 mg/kg, po or 2 mg/kg, iv; assay type: ADME, organism-based; details: in vivo, read-out: Vdss; procedure, shortened: as §4
Homo sapiens = species: Homo sapiens; experiment: Inhibition of CYP450 (unknown origin)
[14] = Unbound fraction in monkey plasma at 1 uM; assay type: ADME, cell-free, Macaca mulatta; details: rhesus monkey; procedure, shortened: as §5
Mus musculus [15] = experiment: Sleep promoting activity in mouse assessed as increase in slow wave sleep at 30 mg/kg, po dosed for 5 consecutive days measured after 1 hr; assay type: functional, organism-based; design: dose 30 mg/kg; procedure, shortened: as §3
Mus musculus [16] = experiment: Sleep promoting activity in mouse assessed as reduction of active wake at 30 mg/kg, po dosed for 5 consecutive days measured after 1 hr; assay type: functional, organism-based; design: dose 30 mg/kg; procedure, shortened: as §3
[17] = Induction of CYP450 (unknown origin); assay type: ADME; details: human
[18] = Oral bioavailability in dog at 10 mg/kg; assay type: ADME, organism-based, Canis lupus familiaris; details: in vivo; procedure, shortened: as §2
[19] = Solubility of the compound at pH 7; assay type: physicochemical; details: buffer, read-out: solubility
Mus musculus [20] = experiment: Sleep promoting activity in OX2R knock out mouse with targeted disruption of the Hcrtr2 gene assessed as effect on REM sleep at 30 mg/kg, po dosed for 5 consecutive days measured after 1 hr; assay type: functional, organism-based; design: dose 30 mg/kg; procedure, shortened: as §3
Mus musculus [21] = experiment: Sleep promoting activity in mouse assessed as effect on REM sleep at 30 mg/kg, po dosed for 5 consecutive days measured after 1 hr; assay type: functional, organism-based; design: dose 30 mg/kg; procedure, shortened: as §3
[22] = Clearance in Wistar Han rat at 10 mg/kg, po or 2 mg/kg, iv; assay type: ADME, organism-based; details: in vivo; procedure, shortened: as §4
[23] = Permeability in pig LLC-PK1 cells; assay type: ADME, cell-based, Sus scrofa; details: read-out: permeability
Procedure, shortened: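 Passive permeability measured in LLC-PK1 cells and expressed in cm/s.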

Canis familiaris [24] = experiment: Sleep promoting activity in beagle dog assessed as increase in delta sleep at 0.01 and 0.05 mg/kg, po dosed for 5 consecutive days; assay type: functional, organism-based; design: dose 0.05 mg/kg; details: Canis lupus familiaris; procedure, shortened: as §1
[25] = molecular target: T1, Orexin/Hypocretin receptor type 1 (Homo sapiens, UniProt O43613); experiment: Antagonist activity against human OX1R expressed in CHOK1 cells assessed as inhibition of orexin A-induced […] Ca2+ mobilization by FLIPR assay; assay type: functional, cell-based, CHO-K1
T1 sequence (O43613 whole entry): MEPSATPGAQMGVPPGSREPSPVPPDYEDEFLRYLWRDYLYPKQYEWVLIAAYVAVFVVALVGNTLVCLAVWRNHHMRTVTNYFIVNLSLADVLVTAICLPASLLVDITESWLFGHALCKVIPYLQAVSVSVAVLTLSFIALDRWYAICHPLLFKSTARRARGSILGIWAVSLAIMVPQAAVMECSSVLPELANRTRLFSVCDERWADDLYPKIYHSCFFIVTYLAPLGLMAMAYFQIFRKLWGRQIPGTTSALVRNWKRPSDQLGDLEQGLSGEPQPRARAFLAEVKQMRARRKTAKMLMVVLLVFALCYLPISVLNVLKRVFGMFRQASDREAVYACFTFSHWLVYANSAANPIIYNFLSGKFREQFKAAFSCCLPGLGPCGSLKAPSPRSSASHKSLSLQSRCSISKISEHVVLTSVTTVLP
Procedure, shortened: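 Cell-based FLIPR assay measuring Ca2+ flux as the functional read-out of orexin receptor antagonism. Target is the human orexin receptor expressed in CHO-K1 cells.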

Canis familiaris [26] = experiment: Sleep promoting activity in beagle dog assessed as increase in REM2 sleep at 0.01 and 0.05 mg/kg, po dosed for 5 consecutive days; assay type: functional, organism-based; design: dose 0.05 mg/kg; details: Canis lupus familiaris, in the assay text read “NREM2 sleep” for “REM2 sleep”; procedure, shortened: as §1
P-gp [27] = experiment: Substrate activity at human P-gp assessed as efflux ratio in cell based assay; assay type: ADME; details: not told
[28] = Unbound fraction in rat plasma at 1 uM; assay type: ADME, cell-free; procedure, shortened: as §5
Canis familiaris [29] = experiment: Sleep promoting activity in beagle dog assessed as increase in non-REM NREM1 sleep at 0.01 and 0.05 mg/kg, po dosed for 5 consecutive days; assay type: functional, organism-based; design: dose 0.05 mg/kg; details: Canis lupus familiaris; procedure, shortened: as §1
Rattus norvegicus [30] = experiment: Sleep promoting activity in rat assessed as increase in slow wave sleep at 1 and 3 mg/kg, po dosed for 3 consecutive days measured after 2 hrs; assay type: functional, organism-based; design: dose 3 mg/kg
Procedure, shortened: (§6)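 Rats implanted with radio-telemetry ECoG/EMG transmitters and recorded while ambulatory. Dosed at 1 and 3 mg/kg po or with vehicle (20% Vitamin E TPGS) in a balanced cross-over over 3 consecutive days. Active wake, SWS and REM were scored in the 2 h after dosing as within-subject change versus vehicle.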

[31] = Ratio of drug level in CSF to plasma in rat; assay type: ADME; details: CSF and plasma
[32] = Solubility of the compound at pH 7.4; assay type: physicochemical; details: buffer
Canis familiaris [33] = experiment: Sleep promoting activity in beagle dog assessed as reduction of active wake at 0.01 and 0.05 mg/kg, po dosed for 5 consecutive days; assay type: functional, organism-based; design: dose 0.05 mg/kg; details: Canis lupus familiaris; procedure, shortened: as §1
[34] = Clearance in dog at 10 mg/kg, po or 2 mg/kg, iv; assay type: ADME, organism-based, Canis lupus familiaris; details: in vivo; procedure, shortened: as §2
Rattus norvegicus [35] = experiment: Sleep promoting activity in rat assessed as increase in REM sleep at 1 and 3 mg/kg, po dosed for 3 consecutive days measured after 2 hrs; assay type: functional, organism-based; design: dose 3 mg/kg; procedure, shortened: as §6
Rattus norvegicus [36] = experiment: Sleep promoting activity in rat assessed as reduction of active wake at 1 and 3 mg/kg, po dosed for 3 consecutive days measured after 2 hrs; assay type: functional, organism-based; design: dose 3 mg/kg; procedure, shortened: as §6

With `C[C@@H]1CC[C@@H](Oc2cc(C#N)ccn2)CN1C(=O)c1ccccc1-c1ncccn1` the CLint scaled [1] was 17 mL/min/kg, the Activity (Canis familiaris [2]) was “Active” and the Vd [3] was 0.97 L/kg. It also gave an efflux ratio (P-gp [4]) of 2.3, a logD [5] of 2.9 and a Ratio IC50 (CHO-K1) of 174. For the same molecule, the Activity (Mus musculus [6]) was “inactive”, the Activity (Mus musculus [7]) was “inactive” and the bioavailability [8] was 80%. The fraction unbound at 1 µM [9] was 0.166, the half-life [10] was 0.8 h and the half-life [11] was 4.3 h. For the same molecule, the fraction unbound at 1 µM [12] was 0.028, the Vd [13] was 1.3 L/kg and the inhibition (Homo sapiens) was “inactive”. The fraction unbound at 1 µM [14] was 0.239, the Activity (Mus musculus [15]) was “Active” and the Activity (Mus musculus [16]) was “Active”. For the same molecule, the Activity [17] was “Not Active”, the bioavailability [18] was 53% and the solubility [19] was 183 µM (≈ 73.1 µg/mL). The Activity (Mus musculus [20]) was “inactive”, the Activity (Mus musculus [21]) was “inactive” and the clearance [22] was 37 mL/min/kg. The Papp [23] was 33 ×10⁻⁶ cm/s, the Activity (Canis familiaris [24]) was “Dose-dependent effect” and the pIC50 [25] was 5.31. For the same molecule, the Activity (Canis familiaris [26]) was “Dose-dependent effect”, the efflux ratio (P-gp [27]) was 0.7 and the fraction unbound at 1 µM [28] was 0.076. For the same molecule, the Activity (Canis familiaris [29]) was “Dose-dependent effect”, the Activity (Rattus norvegicus [30]) was “Active” and the Kp [31] was 0.1. The solubility [32] was 250 µg/mL (≈ 626 µM), the Activity (Canis familiaris [33]) was “Dose-dependent effect” and the clearance [34] was 15 mL/min/kg. For the same molecule, the Activity (Rattus norvegicus [35]) was “Active” and the Activity (Rattus norvegicus [36]) was “Active”.

Source: ChEMBL document CHEMBL3425449, “Identification of MK-8133: An orexin-2 selective receptor antagonist with favorable development properties” (Bioorg Med Chem Lett, 2015)
